# Test results from ChEMBL document CHEMBL4480375, “Synthesis and receptor binding of thiophene bioisosteres of potent GluN2B ligands with a benzo[7]annulene-scaffold” (Medchemcomm, 2019).
# Experiments:
# [1] = target: T1, Sigma intracellular receptor 2 (Rattus norvegicus, UniProt Q5U3Y7); assay: Displacement of [3H]di-o-tolylguanidine from sigma2 receptor in rat liver membranes measured after 120 mins by scintillation counting analysis; assay type: cell membranes
# T1 sequence (Q5U3Y7 whole entry): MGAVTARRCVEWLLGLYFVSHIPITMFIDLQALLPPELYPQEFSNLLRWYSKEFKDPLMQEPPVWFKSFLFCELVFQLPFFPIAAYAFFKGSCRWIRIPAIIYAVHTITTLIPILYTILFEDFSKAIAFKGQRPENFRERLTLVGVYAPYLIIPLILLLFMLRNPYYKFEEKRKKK
# [2] = target: Glutamate receptor ionotropic, NMDA 2B (Homo sapiens, UniProt Q05586+Q13224); assay: Displacement of [3H]-ifenprodil from GluN2B (unknown origin) expressed in L(tk) cells by radio ligand binding assay; assay type: cell-based
# Chain of Glutamate receptor ionotropic, NMDA 2B (Homo sapiens, UniProt Q05586+Q13224) (Q13224 whole entry, one chain of several): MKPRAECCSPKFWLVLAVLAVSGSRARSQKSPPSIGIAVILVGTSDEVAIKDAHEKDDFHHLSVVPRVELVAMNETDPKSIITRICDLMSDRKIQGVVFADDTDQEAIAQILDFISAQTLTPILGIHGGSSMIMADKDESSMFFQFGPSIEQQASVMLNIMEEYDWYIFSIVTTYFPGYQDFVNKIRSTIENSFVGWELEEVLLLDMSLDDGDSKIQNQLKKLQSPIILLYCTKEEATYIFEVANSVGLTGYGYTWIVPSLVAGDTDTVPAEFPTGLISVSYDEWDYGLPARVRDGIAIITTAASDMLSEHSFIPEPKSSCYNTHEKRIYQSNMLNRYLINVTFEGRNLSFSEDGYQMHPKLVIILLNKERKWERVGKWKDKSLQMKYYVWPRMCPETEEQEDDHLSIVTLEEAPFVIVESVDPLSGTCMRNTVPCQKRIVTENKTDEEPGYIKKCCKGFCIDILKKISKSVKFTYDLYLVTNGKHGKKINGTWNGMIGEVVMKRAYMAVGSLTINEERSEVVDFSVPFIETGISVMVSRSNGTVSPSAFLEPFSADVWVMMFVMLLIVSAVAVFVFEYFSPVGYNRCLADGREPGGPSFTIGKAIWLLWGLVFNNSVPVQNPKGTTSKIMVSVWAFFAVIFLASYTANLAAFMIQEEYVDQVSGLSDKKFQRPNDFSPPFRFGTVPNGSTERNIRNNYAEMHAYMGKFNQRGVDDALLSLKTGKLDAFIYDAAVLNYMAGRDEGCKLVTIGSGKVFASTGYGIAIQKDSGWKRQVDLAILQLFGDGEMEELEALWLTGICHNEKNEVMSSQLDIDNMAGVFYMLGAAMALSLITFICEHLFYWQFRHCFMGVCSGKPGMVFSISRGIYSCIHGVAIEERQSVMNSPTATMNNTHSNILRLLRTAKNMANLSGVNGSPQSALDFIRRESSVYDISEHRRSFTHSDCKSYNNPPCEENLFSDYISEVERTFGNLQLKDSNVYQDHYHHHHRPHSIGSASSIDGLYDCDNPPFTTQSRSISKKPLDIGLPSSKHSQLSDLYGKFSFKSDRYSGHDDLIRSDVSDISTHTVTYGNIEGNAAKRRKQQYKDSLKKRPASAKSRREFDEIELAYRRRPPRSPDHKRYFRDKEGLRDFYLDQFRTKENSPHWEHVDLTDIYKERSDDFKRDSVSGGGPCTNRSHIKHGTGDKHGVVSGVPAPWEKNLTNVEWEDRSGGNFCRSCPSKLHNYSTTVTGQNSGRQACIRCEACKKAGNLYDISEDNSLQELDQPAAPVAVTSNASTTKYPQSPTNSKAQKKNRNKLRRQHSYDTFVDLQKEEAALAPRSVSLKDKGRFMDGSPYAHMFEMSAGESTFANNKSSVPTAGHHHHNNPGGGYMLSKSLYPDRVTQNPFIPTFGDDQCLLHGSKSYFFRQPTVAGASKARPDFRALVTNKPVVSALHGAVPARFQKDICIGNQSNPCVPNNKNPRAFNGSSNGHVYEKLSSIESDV
# Method in brief: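 Mouse L(tk-) cells stably carrying dexamethasone-inducible GluN1a/GluN2B (1:5) were induced for 24 h with 4 μM dexamethasone plus 4 μM ketamine, then sonicated to membranes (about 20 μg protein). […] Filtration and scintillation counting, in duplicate. Ki by Cheng–Prusoff (Kd 7.6 nM), mean ± SEM of n=3.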
# [3] = target: T2, Glutamate receptor ionotropic, NMDA 2B (Homo sapiens, UniProt Q13224); assay: Displacement of [3H]-ifenprodil from GluN2B (unknown origin) expressed in mouse L(tk) cells measured after 120 mins by scintillation counting analysis
# T2 sequence (Q13224 whole entry): as the sequence (Q13224 whole entry, one chain of several) above
# [4] = target: Sigma non-opioid intracellular receptor 1 (Cavia porcellus, UniProt Q60492); assay: Displacement of [3H]-(+)-pentazocine from sigma1 receptor in guinea pig brain cortex membranes measured after 120 mins by scintillation counting analysis; assay type: cell membranes
# Chain of Sigma non-opioid intracellular receptor 1 (Q60492 whole entry): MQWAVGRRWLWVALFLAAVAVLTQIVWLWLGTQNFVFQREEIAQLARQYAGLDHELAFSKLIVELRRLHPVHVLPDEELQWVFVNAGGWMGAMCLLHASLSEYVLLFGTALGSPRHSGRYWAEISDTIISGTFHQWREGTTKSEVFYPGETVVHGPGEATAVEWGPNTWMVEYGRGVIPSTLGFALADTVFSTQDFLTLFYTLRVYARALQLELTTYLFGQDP
# [5] = target: T2, Glutamate receptor ionotropic, NMDA 2B; assay: Inhibition of GluN2B (unknown origin)
Structure (SMILES),Ki [1] [µM],Ki [2] [µM],Ki [3] [µM],Ki [4] [µM],Ki [5] [µM]
Nc1ccc2c(c1)CCC(NCc1ccccc1)CC2 (stereo unspecified),0.77,0.128,0.128,0.47,
COc1ccc2c(c1)CC[C@H](NCCCc1ccccc1)C[C@H]2O (relative stereo),1.1,,0.048,0.167,0.048
OC1CC(NCc2ccccc2)CCc2sccc21 (mixture of isomers),0.606,,0.204,0.737,

# Compounds with a lower Ki [1], results first:
Ki [1] [µM],Ki [2] [µM],Ki [3] [µM],Ki [4] [µM],Ki [5] [µM],Structure (SMILES)
0.05,,0.026,0.079,,c1ccc(CNC2CCc3ccsc3CC2)cc1 (stereo unspecified)
0.0092,,,0.132,,COc1ccc2c(c1)CC[C@H](NCCCc1ccccc1)C[C@@H]2O (relative stereo)
